This sample holds only a part of the variants without activity.
B1: tRNA (parent)
chain: GUUCCGUUGGCGUAAUGGUAACGCGUCUCCCUCCUAAGGAGAAGACUGCGGGUUCGAGUCCCGUACGGAACG

Variants of: B1
Experiment: yeast fitness relative to wild type (ratio to wild type); higher = fitter; tRNA-Arg(CCU), competitive growth, 37 C, YPD
In short: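 Gene amplicons from the start population and from each of six end populations were read by 100-nucleotide paired-end sequencing. Those end populations came from pooled Saccharomyces cerevisiae strains carrying tRNA-Arg(CCU) gene variants at the native locus, competed in YPD at 37°C for 24 hours. Fitness relative to wild type was worked out from changes in genotype frequencies. Genotypes needed ≥ 100 starting reads, and estimates < 0.5 were set to 0.5.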

Variant	yeast fitness
GUUCCGUUGGCGUAAUGGUAACGCGUCUCCCUCCUAAGGAGAAGACUGCGGGUUCGAGGCCCGUACAGAACG [U59G G67A]	0.796
GUUCCGUUGGCGUAAUGGUAACGCGUCUCCCUCCUAAGGAGAAGACUGCGGGUUCGAAACCCGUACGGAACG [G58A U59A]	1.06
GUUCCGUUGGCGUAAUGGUAACGCGUCUCCCUCCUAAGGAGAAGACUGCGGGUUCGAGUACCGUAUGCAACG [C60A C66U G68C]	≤ 0.5
GUUCCGUUGGCGUAAUGGUAACGCGUCUCCCUCCUAAGGAGAAGACUGCGGGUUCGACCCCCGUACGGAGCG [G58C U59C A70G]	0.706
GUUCCGUUGGCGUAAUGGUAACGCGUCUCCCUCCUAAGGAGAAGACUGCGGGUUCGACUUCCGUAGGGAACG [G58C C60U C66G]	≤ 0.5
GUUCCGUUGGCGUAAUGGUAACGCGUCUCCCUCCUAAGGAGAAGACUGCGGGUUCGAGUCAAGUACGGAACG [C61A C62A]	0.603
GUUCCGUUGGCGUAAUGGUAACGCGUCUCCCUCCUAAGGAGAAGACUGCGGGUUCGAGUCAUGUACGGAACG [C61A C62U]	0.795
GUUCCGUUGGCGUAAUGGUAACGCGUCUCCCUCCUAAGGAGAAGACUGCGGGUUCGAGACCCGUACGGUACG [U59A A69U]	0.817
GUUCCGUUGGCGUAAUGGUAACGCGUCUCCCUCCUAAGGAGAAGACUGCGGGUUCGAGUACCGUAGGGAACG [C60A C66G]	0.773
GUUCCGUUGGCGUAAUGGUAACGCGUCUCCCUCCUAAGGAGAAGACUGCGGGUUCGAGUACCGUAUGGAACG [C60A C66U]	0.608
GUUCCGUUGGCGUAAUGGUAACGCGUCUCCCUCCUAAGGAGAAGACUGCGGGUUCGACUCUCGUACGGAACG [G58C C61U]	0.887
GUUCCGUUGGCGUAAUGGUAACGCGUCUCCCUCCUAAGGAGAAGACUGCGGGUUCGAGCCUCGUACGGAACG [U59C C61U]	0.839
GUUCCGUUGGCGUAAUGGUAACGCGUCUCCCUCCUAAGGAGAAGACUGCGGGUUCGAGUUCCGUACAGAACG [C60U G67A]	0.721
GUUCCGUUGGCGUAAUGGUAACGCGUCUCCCUCCUAAGGAGAAGACUGCGGGUUCGAGACCGGUACAGAACG [U59A C62G G67A]	≤ 0.5
GUUCCGUUGGCGUAAUGGUAACGCGUCUCCCUCCUAAGGAGAAGACUGCGGGUUCGACUCCCGUACGGGACG [G58C A69G]	0.961
GUUCCGUUGGCGUAAUGGUAACGCGUCUCCCUCCUAAGGAGAAGACUGCGGGUUCGAGUCACCUACGGAACG [C61A G63C]	0.618
GUUCCGUUGGCGUAAUGGUAACGCGUCUCCCUCCUAAGGAGAAGACUGCGGGUUCGAGUACCGCACGGAACG [C60A U64C]	0.718
GUUCCGUUGGCGUAAUGGUAACGCGUCUCCCUCCUAAGGAGAAGACUGCGGGUUCGAGGCCCGUGCGGAACG [U59G A65G]	0.965
GUUCCGUUGGCGUAAUGGUAACGCGUCUCCCUCCUAAGGAGAAGACUGCGGGUUCGAGGCCCGUUCGGAACG [U59G A65U]	0.917
GUUCCGUUGGCGUAAUGGUAACGCGUCUCCCUCCUAAGGAGAAGACUGCGGGUUCGAGUGACGUACGGGACG [C60G C61A A69G]	0.586
GUUCCGUUGGCGUAAUGGUAACGCGUCUCCCUCCUAAGGAGAAGACUGCGGGUUCGAGUGCCGUAGGGGACG [C60G C66G A69G]	0.593
GUUCCGUUGGCGUAAUGGUAACGCGUCUCCCUCCUAAGGAGAAGACUGCGGGUUCGAGCCCUGUACGGAACG [U59C C62U]	0.814
GUUCCGUUGGCGUAAUGGUAACGCGUCUCCCUCCUAAGGAGAAGACUGCGGGUUCGAGACCCGUGCGGAACG [U59A A65G]	1.11
GUUCCGUUGGCGUAAUGGUAACGCGUCUCCCUCCUAAGGAGAAGACUGCGGGUUCGACUCCCCUACGGAACG [G58C G63C]	0.702
GUUCCGUUGGCGUAAUGGUAACGCGUCUCCCUCCUAAGGAGAAGACUGCGGGUUCGACUCCUGUACGGAACG [G58C C62U]	0.893

Variant	yeast fitness
GUUCCGUUGGCGUAAUGGUAACGCGUCUCCCUCCUAAGGAGAAGACUGCGGGUUCGAGAGCCGUACGGAACG [U59A C60G]	0.655
GUUCCGUUGGCGUAAUGGUAACGCGUCUCCCUCCUAAGGAGAAGACUGCGGGUUCGAGUUCCGUACGGAGCG [C60U A70G]	0.786
GUUCCGUUGGCGUAAUGGUAACGCGUCUCCCUCCUAAGGAGAAGACUGCGGGUUCGAGUCACGUAGGGAACG [C61A C66G]	0.572
GUUCCGUUGGCGUAAUGGUAACGCGUCUCCCUCCUAAGGAGAAGACUGCGGGUUCGAGUAUCCUAUGGAACG [C60A C61U G63C C66U]	≤ 0.5
GUUCCGUUGGCGUAAUGGUAACGCGUCUCCCUCCUAAGGAGAAGACUGCGGGUUCGAGUACGGUACGGACCG [C60A C62G A70C]	≤ 0.5
GUUCCGUUGGCGUAAUGGUAACGCGUCUCCCUCCUAAGGAGAAGACUGCGGGUUCGAGUCGCGUGUGGGACG [C61G A65G C66U A69G]	0.646
GUUCCGUUGGCGUAAUGGUAACGCGUCUCCCUCCUAAGGAGAAGACUGCGGGUUCGAGUUGCGUACAGAACG [C60U C61G G67A]	≤ 0.5
GUUCCGUUGGCGUAAUGGUAACGCGUCUCCCUCCUAAGGAGAAGACUGCGGGUUCGACUACCGUCCGGAACG [G58C C60A A65C]	≤ 0.5
GUUCCGUUGGCGUAAUGGUAACGCGUCUCCCUCCUAAGGAGAAGACUGCGGGUUCGAGACCUGUACGGAACG [U59A C62U]	0.922
GUUCCGUUGGCGUAAUGGUAACGCGUCUCCCUCCUAAGGAGAAGACUGCGGGUUCGAGUCACGUACGGACCG [C61A A70C]	0.694
GUUCCGUUGGCGUAAUGGUAACGCGUCUCCCUCCUAAGGAGAAGACUGCGGGUUCGAGUGCCGUAUGGAACG [C60G C66U]	0.599
GUUCCGUUGGCGUAAUGGUAACGCGUCUCCCUCCUAAGGAGAAGACUGCGGGUUCGAGUGCCGUAAGGAACG [C60G C66A]	0.541
GUUCCGUUGGCGUAAUGGUAACGCGUCUCCCUCCUAAGGAGAAGACUGCGGGUUCGAGUCACGUACAGAACG [C61A G67A]	0.582
GUUCCGUUGGCGUAAUGGUAACGCGUCUCCCUCCUAAGGAGAAGACUGCGGGUUCGACUCCCGUAGGGAACG [G58C C66G]	0.711
GUUCCGUUGGCGUAAUGGUAACGCGUCUCCCUCCUAAGGAGAAGACUGCGGGUUCGACUCCCGUAAGGAACG [G58C C66A]	0.717
GUUCCGUUGGCGUAAUGGUAACGCGUCUCCCUCCUAAGGAGAAGACUGCGGGUUCGAGCCACGUAAGGAACG [U59C C61A C66A]	≤ 0.5
GUUCCGUUGGCGUAAUGGUAACGCGUCUCCCUCCUAAGGAGAAGACUGCGGGUUCGAGCCCCGUACGGUACG [U59C A69U]	1.02
GUUCCGUUGGCGUAAUGGUAACGCGUCUCCCUCCUAAGGAGAAGACUGCGGGUUCGAGCUCCGUACGGAACG [U59C C60U]	0.704
GUUCCGUUGGCGUAAUGGUAACGCGUCUCCCUCCUAAGGAGAAGACUGCGGGUUCGAGCCCCGUACGGAUCG [U59C A70U]	1.01
GUUCCGUUGGCGUAAUGGUAACGCGUCUCCCUCCUAAGGAGAAGACUGCGGGUUCGAGCCCCGUACGGACCG [U59C A70C]	0.897
GUUCCGUUGGCGUAAUGGUAACGCGUCUCCCUCCUAAGGAGAAGACUGCGGGUUCGACCCCCGUACGGUACG [G58C U59C A69U]	0.679
GUUCCGUUGGCGUAAUGGUAACGCGUCUCCCUCCUAAGGAGAAGACUGCGGGUUCGAGUCGCGUACGGAGCG [C61G A70G]	0.685
GUUCCGUUGGCGUAAUGGUAACGCGUCUCCCUCCUAAGGAGAAGACUGCGGGUUCGAGUACCGUGCGGAACG [C60A A65G]	0.573
GUUCCGUUGGCGUAAUGGUAACGCGUCUCCCUCCUAAGGAGAAGACUGCGGGUUCGAGACCCGGACGGAACG [U59A U64G]	0.52
GUUCCGUUGGCGUAAUGGUAACGCGUCUCCCUCCUAAGGAGAAGACUGCGGGUUCGAGUCGCGUCCGGAACG [C61G A65C]	0.658

Variant	yeast fitness
GUUCCGUUGGCGUAAUGGUAACGCGUCUCCCUCCUAAGGAGAAGACUGCGGGUUCGAGUCGCGUGCGGAACG [C61G A65G]	0.713
GUUCCGUUGGCGUAAUGGUAACGCGUCUCCCUCCUAAGGAGAAGACUGCGGGUUCGAGUGCCGUACGGUACG [C60G A69U]	0.655
GUUCCGUUGGCGUAAUGGUAACGCGUCUCCCUCCUAAGGAGAAGACUGCGGGUUCGAGUACCGUACGGACCG [C60A A70C]	0.621
GUUCCGUUGGCGUAAUGGUAACGCGUCUCCCUCCUAAGGAGAAGACUGCGGGUUCGAGUACCGUACGGAGCG [C60A A70G]	0.531
GUUCCGUUGGCGUAAUGGUAACGCGUCUCCCUCCUAAGGAGAAGACUGCGGGUUCGAGCCCCGUCCGGAACG [U59C A65C]	0.837
GUUCCGUUGGCGUAAUGGUAACGCGUCUCCCUCCUAAGGAGAAGACUGCGGGUUCGAGACCCGUAUGGAACG [U59A C66U]	0.815
GUUCCGUUGGCGUAAUGGUAACGCGUCUCCCUCCUAAGGAGAAGACUGCGGGUUCGAGACCCGUAGGGAACG [U59A C66G]	0.669
GUUCCGUUGGCGUAAUGGUAACGCGUCUCCCUCCUAAGGAGAAGACUGCGGGUUCGAGACCCGUACAGAACG [U59A G67A]	0.799
GUUCCGUUGGCGUAAUGGUAACGCGUCUCCCUCCUAAGGAGAAGACUGCGGGUUCGAGUGCCAUACAGAACG [C60G G63A G67A]	≤ 0.5
GUUCCGUUGGCGUAAUGGUAACGCGUCUCCCUCCUAAGGAGAAGACUGCGGGUUCGACUCUCGUAUGGAACG [G58C C61U C66U]	0.621
GUUCCGUUGGCGUAAUGGUAACGCGUCUCCCUCCUAAGGAGAAGACUGCGGGUUCGAGUACCGUACGGCACG [C60A A69C]	0.752
GUUCCGUUGGCGUAAUGGUAACGCGUCUCCCUCCUAAGGAGAAGACUGCGGGUUCGAGUACCGUACGGUACG [C60A A69U]	0.746
GUUCCGUUGGCGUAAUGGUAACGCGUCUCCCUCCUAAGGAGAAGACUGCGGGUUCGAGUAACAUACGGAACG [C60A C61A G63A]	0.605
GUUCCGUUGGCGUAAUGGUAACGCGUCUCCCUCCUAAGGAGAAGACUGCGGGUUCGAGUACCGUUCGGAUCG [C60A A65U A70U]	0.53
GUUCCGUUGGCGUAAUGGUAACGCGUCUCCCUCCUAAGGAGAAGACUGCGGGUUCGAGUCACGUACGGGACG [C61A A69G]	0.584
GUUCCGUUGGCGUAAUGGUAACGCGUCUCCCUCCUAAGGAGAAGACUGCGGGUUCGAGUUCAGUACGGAACG [C60U C62A]	≤ 0.5
GUUCCGUUGGCGUAAUGGUAACGCGUCUCCCUCCUAAGGAGAAGACUGCGGGUUCGAGUUCGGUACGGAACG [C60U C62G]	0.688
GUUCCGUUGGCGUAAUGGUAACGCGUCUCCCUCCUAAGGAGAAGACUGCGGGUUCGAGUUCCGCACGGAACG [C60U U64C]	0.833
GUUCCGUUGGCGUAAUGGUAACGCGUCUCCCUCCUAAGGAGAAGACUGCGGGUUCGAGACCCGUACGUAACG [U59A G68U]	0.769
GUUCCGUUGGCGUAAUGGUAACGCGUCUCCCUCCUAAGGAGAAGACUGCGGGUUCGAGACCCGUACGAAACG [U59A G68A]	0.791
GUUCCGUUGGCGUAAUGGUAACGCGUCUCCCUCCUAAGGAGAAGACUGCGGGUUCGAGUUCCGUAUGGAACG [C60U C66U]	0.711
GUUCCGUUGGCGUAAUGGUAACGCGUCUCCCUCCUAAGGAGAAGACUGCGGGUUCGAUUCCCGUAAGGACCG [G58U C66A A70C]	0.665
GUUCCGUUGGCGUAAUGGUAACGCGUCUCCCUCCUAAGGAGAAGACUGCGGGUUCGAGGCCUGUACGGAACG [U59G C62U]	0.875
GUUCCGUUGGCGUAAUGGUAACGCGUCUCCCUCCUAAGGAGAAGACUGCGGGUUCGAUUCCCGUGCAGAACG [G58U A65G G67A]	≤ 0.5
GUUCCGUUGGCGUAAUGGUAACGCGUCUCCCUCCUAAGGAGAAGACUGCGGGUUCGAGUGCCGUACGCAACG [C60G G68C]	0.603

Source: the RNAGym collection of RNA variant scans (doi:10.1126/science.aae0568)
